Reference: ChEMBL document CHEMBL2040808, “Design, synthesis, and in vitro activity of novel 2'-O-substituted 15-membered azalides” (J Med Chem, 2012)

Assays:
Plasmodium falciparum [1] = experiment: Antimalarial activity against chloroquine-sensitive Plasmodium falciparum 3D7A infected in type A rhesus-positive human erythrocytes assessed as [3H]hypoxanthine incorporation after 48 hrs by scintillation counting; format: functional, organism-based
Summary of the method: (§1)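 Modified semiautomated microdilution: compounds dissolved in DMSO, diluted in RPMI 1640 with 10% v/v human plasma, serial 1:2 dilutions in triplicate. Infected erythrocytes at 3% hematocrit, 0.25−0.55% parasitemia. [3H]hypoxanthine at 12.5−16 μCi/mL final. Incubated 48 h, 37 °C, in 5% O2/3% CO2/92% N2. Harvested on fiberglass strips, scintillation counted. IC50 by nonlinear regression of concentration−response curves.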

Staphylococcus aureus = experiment: Antibacterial activity against Staphylococcus aureus ATCC 13709 by broth microdilution method; format: functional
Summary of the method: (§2)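 Standard broth microdilution MIC against macrolide-sensitive strains. For streptococci, 5% horse serum replaced lysed horse blood in the broth, and inocula were grown on Columbia agar with 5% sheep blood. S. aureus was grown on Mueller–Hinton agar.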

[2] = Aqueous solubility of the compound at pH 4; format: physicochemical
Plasmodium falciparum [3] = experiment: Antimalarial activity against chloroquine-resistant Plasmodium falciparum W2 infected in type A rhesus-positive human erythrocytes assessed as [3H]hypoxanthine incorporation after 48 hrs by scintillation counting; format: functional, organism-based; summary of the method: as §1
HepG2 = experiment: Cytotoxicity against human HepG2 cells after 24 hrs by MTS assay; format: cell-based; details: HepG2, 24 h
Summary of the method: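 Hep G2 cells were kept in RPMI 1640 with 10% FBS at 37 °C and 5% CO2. Wells held 50000 cells and received 1:2 serial dilutions of compound (DMSO stock diluted in medium) for 24 h. MTS reagent was then added for 2 h, absorbance was read at 490 nm, and IC50 was taken from response curves.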

Streptococcus pneumoniae = experiment: Antibacterial activity against Streptococcus pneumoniae isolate SP030 by broth microdilution method; format: functional; summary of the method: as §2
[4] = Selectivity ratio of IC50 for human HepG2 cells to IC50 for chloroquine-sensitive Plasmodium falciparum 3D7A; format: ADME, cell-based; details: HepG2 cells versus Plasmodium falciparum 3D7A, read-out: Ratio IC50
Summary of the method: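 Selectivity is the HepG2 IC50 divided by the P. falciparum IC50. For HepG2, 50000 cells per well in RPMI 1640 with 10% FBS were exposed to 1:2 serial dilutions for 24 h at 37 °C, 5% CO2. MTS was added for 2 h and absorbance read at 490 nm. Parasite IC50 came from the 48 h [3H]hypoxanthine assay.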

[5] = Selectivity ratio of IC50 for human HepG2 cells to IC50 for chloroquine-sensitive Plasmodium falciparum 3D7A; details: HepG2 cells versus Plasmodium falciparum 3D7A
Plasmodium falciparum [6] = experiment: Ratio of IC50 for azithromycin to compound IC50 for chloroquine-resistant Plasmodium falciparum W2 infected in type A rhesus-positive human erythrocytes assessed as [3H]hypoxanthine incorporation after 48 hrs by scintillation counting; format: functional
Streptococcus pyogenes = experiment: Antibacterial activity against Streptococcus pyogenes isolate 3565 by broth microdilution method; format: functional; summary of the method: as §2
Plasmodium falciparum [7] = experiment: Ratio of IC50 for azithromycin to compound IC50 for chloroquine-sensitive Plasmodium falciparum 3D7A infected in type A rhesus-positive human erythrocytes assessed as [3H]hypoxanthine incorporation after 48 hrs by scintillation counting; format: functional

Compound	IC50 (Plasmodium falciparum [1])	MIC (Staphylococcus aureus)	solubility [2]	IC50 (Plasmodium falciparum [3])	IC50 (HepG2)	MIC (Streptococcus pneumoniae)	selectivity ratio [4]	selectivity ratio [5]	Ratio IC50 (Plasmodium falciparum [6])	MIC (Streptococcus pyogenes)	Ratio IC50 (Plasmodium falciparum [7])
CC[C@H]1OC(=O)[C@H](C)[C@@H](O[C@H]2C[C@@](C)(OC)[C@@H](O)[C@H](C)O2)[C@H](C)[C@@H](O[C@@H]2O[C@H](C)C[C@H](N(C)C)[C@H]2OCCCNCc2cnc3ccccc3c2)[C@](C)(O)C[C@@H](C)CN(C)[C@H](C)[C@@H](O)[C@]1(C)O	228 nM	> 64 µg/mL	> 10000 µg/mL	46 nM	20000 nM	> 64 µg/mL	88	88	3	> 64 µg/mL	3
CC[C@H]1OC(=O)[C@H](C)[C@@H](O[C@H]2C[C@@](C)(OC)[C@@H](O)[C@H](C)O2)[C@H](C)[C@@H](O[C@@H]2O[C@H](C)C[C@H](N(C)C)[C@H]2OCCCNCc2ccc3ccccc3n2)[C@](C)(O)C[C@@H](C)CN(C)[C@H](C)[C@@H](O)[C@]1(C)O	227 nM	> 64 µg/mL	> 10000 µg/mL	55 nM	30000 nM	> 64 µg/mL	132	132	3	> 64 µg/mL	3
CC[C@H]1OC(=O)[C@H](C)[C@@H](O[C@H]2C[C@@](C)(OC)[C@@H](O)[C@H](C)O2)[C@H](C)[C@@H](O[C@@H]2O[C@H](C)C[C@H](N(C)C)[C@H]2OCCCN(C)Cc2ccnc3ccccc23)[C@](C)(O)C[C@@H](C)CN(C)[C@H](C)[C@@H](O)[C@]1(C)O	248 nM	> 64 µg/mL	> 10000 µg/mL	49 nM	45000 nM	> 64 µg/mL	132	132	3	> 64 µg/mL	3
CC[C@H]1OC(=O)[C@H](C)[C@@H](O[C@H]2C[C@@](C)(OC)[C@@H](O)[C@H](C)O2)[C@H](C)[C@@H](O[C@@H]2O[C@H](C)C[C@H](N(C)C)[C@H]2OCCCN(C)Cc2cnc3ccccc3c2)[C@](C)(O)C[C@@H](C)CN(C)[C@H](C)[C@@H](O)[C@]1(C)O	466 nM	> 64 µg/mL	> 10000 µg/mL	47 nM	23000 nM	> 64 µg/mL	49	49	3	> 64 µg/mL	3
CC[C@H]1OC(=O)[C@H](C)[C@@H](O)[C@H](C)[C@@H](O[C@@H]2O[C@H](C)C[C@H](N(C)C)[C@H]2OCCCNCc2ccnc3ccccc23)[C@](C)(O)C[C@@H](C)CN(C)[C@H](C)[C@@H](O)[C@]1(C)O	540 nM	> 64 µg/mL	> 10000 µg/mL	432 nM	> 100000 nM	> 64 µg/mL	132	132	3	> 64 µg/mL	3
